Assay results: ChEMBL document CHEMBL3244156, “Analgesic and tranquilizing activity of 5,8-disubstituted 1-tetralone Mannich bases” (1977)
Active and inactive are the calls of the source. No cut-off for these calls is given here.

Columns and labels:
Mus musculus [1] = assay: Neuroleptic activity in ip dosed mouse assessed as inhibition of amphetamine-induced mortality; assay type: functional
Procedure, shortened: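 Aggregated mice in groups of ten given amphetamine. Value is an ED50 estimate for blocking lethality, bracketed between a dose where <5/10 died and a dose where >5/10 died.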

Rattus norvegicus [2] = assay: Neuroleptic activity in ip dosed rat assessed as drug required for blocking discriminated jump-out avoidance behavior in after 1 hr; assay type: functional
Procedure, shortened: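 Rats trained in discriminated jump-out avoidance and tested 1 h after dosing. Value is an estimated ED50 for blocking avoidance.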

Rattus norvegicus [3] = assay: Analgesic activity in rat assessed as median foot shock required to elicit flinch-jump at 32 mg/kg, ip after 2 hrs; assay type: functional; conditions: route intraperitoneal
Procedure, shortened: (§1)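 Series given just before and 0.5 and 2 h after ip dosing. Flinch, squeak and jump were scored. Value is the median shock (mA) that elicits a jump. At least five rats per dose.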

Canis familiaris [4] = assay: Analgesic activity in dog assessed as rippling of skin at 10 mg/kg, po after 2 hrs by radiant heat assay; assay type: functional, Canis lupus familiaris
Procedure, shortened: (§2)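 Dogs held in a harness with a shaved mid-back patch placed under a concealed radiant heat source. Endpoint is the latency from heat onset to skin "rippling". Baseline latency measured in each dog, then retested at 0.5 and 2 h after dosing. Result expressed as % of control.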

Mus musculus [5] = assay: Analgesic activity in mouse at 100 mg/kg, ip after 2 hrs by hot plate assay; assay type: functional; conditions: route intraperitoneal
Procedure, shortened: (§3)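 Mice dropped into a glass cylinder on an aluminum plate held at 57 °C. Timed from foot contact to first hind-foot flick, with a 10-s limit. Observed 0.5 and 2 h after treatment. Value is % of mice failing to react within the limit. At least ten mice per dose.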

Mus musculus [6] = assay: Analgesic activity in mouse assessed as tail-flick latency period at 100 mg/kg, ip after 2 hrs by tail flick test; assay type: functional; conditions: route intraperitoneal
Rattus norvegicus [7] = assay: Analgesic activity in rat assessed as median foot shock required to elicit flinch-jump at 17.8 mg/kg, po after 2 hrs; assay type: functional
Canis familiaris [8] = assay: Analgesic activity in dog assessed as rippling of skin at 5 mg/kg, po after 2 hrs by radiant heat assay; assay type: functional, Canis lupus familiaris; procedure, shortened: as §2
Rattus norvegicus [9] = assay: Analgesic activity in rat assessed as median foot shock required to elicit flinch-jump at 10 mg/kg, ip after 2 hrs; assay type: functional; conditions: route intraperitoneal; procedure, shortened: as §1
Rattus norvegicus [10] = species on record: Rattus norvegicus; assay: Induction of tolerance development in rat assessed as median foot shock required to elicit flinch-jump; assay type: functional, organism-based
Rattus norvegicus [11] = assay: Analgesic activity in ip dosed rat assessed as median foot shock required to elicit flinch-jump in presence of naloxone; assay type: functional, organism-based
Rattus norvegicus [12] = species on record: Rattus norvegicus; assay: Induction of cross-tolerance development in rat assessed as median foot shock required to elicit flinch-jump in presence of morphine; assay type: functional, organism-based
Mus musculus [13] = assay: Analgesic activity in mouse at 32 mg/kg, ip after 2 hrs by hot plate assay; assay type: functional; conditions: route intraperitoneal; procedure, shortened: as §3
Mus musculus [14] = assay: Analgesic activity in mouse assessed as tail-flick latency period at 32 mg/kg, ip after 2 hrs by tail flick test; assay type: functional; conditions: route intraperitoneal
Canis familiaris [15] = assay: Analgesic activity in dog assessed as rippling of skin at 5 mg/kg, ip after 2 hrs by radiant heat assay; assay type: functional, Canis lupus familiaris; conditions: route intraperitoneal; procedure, shortened: as §2

Row | SMILES | Activity (Rattus norvegicus [3]) [mA] | Activity (Mus musculus [5]) [%] | Activity (Mus musculus [6]) [%] | further results
1 | COc1ccc(Cl)c2c1CCC(CN1CCOCC1)C2=O.O=C(O)/C=C\C(=O)O (configuration not stated) | 2.2 | 0 | 20 | ED50 (Mus musculus [1]): 32 mg/kg; ED50 (Rattus norvegicus [2]): 0.32 mg/kg; Activity (Canis familiaris [4]): 140%
2 | COc1ccc(C)c2c1CCC(CN1CCCC1)C2=O.Cl (configuration not stated) | 2.2 | 12.5 | 50 | –
3 | COc1ccc(Cl)c2c1CCC(CN(C)C)C2=O.Cl (configuration not stated) | 2.2 | 0 | 10 | ED50 (Mus musculus [1]): 32 mg/kg; ED50 (Rattus norvegicus [2]): > 178 mg/kg; Activity (Canis familiaris [4]): 130%
4 | COc1ccc(Cl)c2c1CC(CN1CCCCC1)C2=O.Cl (configuration not stated) | 0.6 | 0 | 0 | –
5 | COc1ccc(Cl)c2c1CC(CN(C)C)C2=O.Cl (configuration not stated) | 0.6 | 20 | 30 | –
6 | COc1ccc(Cl)c2c1CCC(C(C)N1CCOCC1)C2=O.Cl (configuration not stated) | 0.6 | 0 | 0 | –
7 | COc1ccc(Cl)c2c1CCC(C(c1ccccc1)N1CCCCC1)C2=O.Cl (configuration not stated) | 0.6 | 30 | 0 | –
8 | COc1ccc(OC)c2c1CCC(CN1CCCCC1)C2=O.Cl (configuration not stated) | 2.2 | 0 | 22 | –
9 | COc1ccc(F)c2c1CCC(CN1CCCC1)C2=O.Cl (configuration not stated) | 1.2 | 50 | 0 | –
10 | CCC(=O)O[C@](Cc1ccccc1)(c1ccccc1)[C@H](C)CN(C)C [PROPOXYPHENE] | – | 30 | 70 | Activity (Rattus norvegicus [7]): 1.2%; Activity (Canis familiaris [8]): 100%
11 | COc1ccc(Cl)c2c1CCC(CN1CCCC1)C2=O.Cl (configuration not stated) | >2.2 | 30 | 0 | ED50 (Mus musculus [1]): 10 mg/kg; ED50 (Rattus norvegicus [2]): > 178 mg/kg; Activity (Rattus norvegicus [9]): 1.2 mA; Activity (Canis familiaris [4]): 160%; Activity (Rattus norvegicus [10]): inactive; Activity (Rattus norvegicus [11]): Active; Activity (Rattus norvegicus [12]): inactive
12 | Cl.O=C1c2ccccc2CCC1CN1CCOCC1 (configuration not stated) | 0.6 | 10 | 20 | ED50 (Mus musculus [1]): 32 mg/kg; ED50 (Rattus norvegicus [2]): > 10 mg/kg; Activity (Canis familiaris [4]): 90%
13 | COc1cccc2c1CCC(CN1CCCC1)C2=O.Cl (configuration not stated) | 0.8 | 0 | 0 | –
14 | COc1ccc(OC)c2c1CCC(CN1CCOCC1)C2=O.Cl (configuration not stated) | 0.6 | 10 | 0 | –
15 | CCc1c(C)[nH]c2c1C(=O)C(CN1CCOCC1)CC2 (configuration not stated) [MOLINDONE] | – | – | – | ED50 (Mus musculus [1]): 3.2 mg/kg; ED50 (Rattus norvegicus [2]): 3.2 mg/kg
16 | COc1ccc(Cl)c2c1C(C)CC(CN1CCCCC1)C2=O.Cl (configuration not stated) | 1.2 | – | – | –
17 | COc1cccc2c1CCC(CN1CCCCC1)C2=O.Cl (configuration not stated) | 0.8 | – | – | –
18 | CCOc1ccc(Cl)c2c1CCC(CN1CCCCC1)C2=O.Cl (configuration not stated) | 0.6 | 33 | 33 | –
19 | COc1ccc(Cl)c2c1CCC(C)(CN1CCCCC1)C2=O.Cl (configuration not stated) | 0.6 | – | – | –
20 | COc1ccc(F)c2c1CCC(CN(C)C)C2=O.Cl (configuration not stated) | 0.6 | 50 | 0 | –
21 | COc1ccc(C)c2c1CCC(CN(C)C)C2=O.Cl (configuration not stated) | 0.6 | – | – | –
22 | CNCC1CCc2c(OC)ccc(Cl)c2C1=O.Cl (configuration not stated) | >2.2 | 10 | 0 | Activity (Rattus norvegicus [9]): 1.2 mA
23 | C=CCNCC1CCc2c(OC)ccc(Cl)c2C1=O.Cl (configuration not stated) | >2.2 | – | – | Activity (Rattus norvegicus [9]): 2.2 mA; Activity (Mus musculus [13]): 0%; Activity (Mus musculus [14]): 0%
24 | Cl.O=C1c2ccccc2CCC1CN1CCCC1 (configuration not stated) | 1.2 | 0 | 10 | ED50 (Mus musculus [1]): 32 mg/kg; ED50 (Rattus norvegicus [2]): > 10 mg/kg; Activity (Canis familiaris [4]): 100%
25 | CCOC(=O)N1CCN(CC2CCc3c(OC)ccc(Cl)c3C2=O)CC1.O=C(O)/C=C\C(=O)O (configuration not stated) | 0.6 | 0 | 0 | –
26 | COc1cccc2c1CCC(CN1CCOCC1)C2=O.Cl (configuration not stated) | 0.6 | – | – | –
27 | COc1ccc(Cl)c2c1CCC(CN1CCC(O)(c3ccccc3)CC1)C2=O.Cl (configuration not stated) | >2.2 | 60 | 0 | Activity (Rattus norvegicus [9]): 1.2 mA
28 | COc1ccc(F)c2c1CCC(CN1CCOCC1)C2=O.Cl (configuration not stated) | 1.2 | 30 | 10 | –

Row | SMILES | Activity (Rattus norvegicus [3]) [mA] | Activity (Mus musculus [5]) [%] | Activity (Mus musculus [6]) [%] | further results
29 | COc1ccc(Cl)c2c1CCC(CN1CCCCCC1)C2=O.Cl (configuration not stated) | 1.2 | 0 | 0 | –
30 | COc1ccc(OC)c2c1CCC(CN(C)C)C2=O.Cl (configuration not stated) | 0.6 | 10 | 0 | –
31 | COc1ccc(F)c2c1CCC(CN1CCCCC1)C2=O.Cl (configuration not stated) | 1.6 | – | – | Activity (Mus musculus [13]): 60%; Activity (Mus musculus [14]): 10%
32 | Cl.O=C1c2ccccc2CCC1CN1CCCCC1 (configuration not stated) | 0.8 | 0 | 0 | ED50 (Mus musculus [1]): > 100 mg/kg; ED50 (Rattus norvegicus [2]): > 32 mg/kg
33 | COc1ccc(Cl)c2c1CCC(CNC1CCCCC1)C2=O.Cl (configuration not stated) | >2.2 | – | 0 | Activity (Rattus norvegicus [9]): 1.2 mA
34 | COc1ccc(Cl)c2c1CCC(C)(CN1CCOCC1)C2=O.Cl (configuration not stated) | 0.6 | – | – | –
35 | CCOc1ccc(Cl)c2c1CCC(CN1CCOCC1)C2=O.Cl (configuration not stated) | 2.2 | 10 | 20 | –
36 | COc1ccc(Cl)c2c1CCC(CN1CCC(c3ccccc3)CC1)C2=O.Cl (configuration not stated) | >2.2 | 20 | 10 | Activity (Rattus norvegicus [9]): 2.2 mA
37 | CCOC(=O)C1(c2ccccc2)CCN(C)CC1 [MEPERIDINE] | 1.2 | 50 | 70 | ED50 (Rattus norvegicus [2]): 10 mg/kg; Activity (Canis familiaris [15]): 150%
38 | COc1ccc(Cl)c2c1C(C)CC(CN1CCOCC1)C2=O.Cl (configuration not stated) | 0.8 | 30 | 40 | –
39 | COc1ccc(Cl)c2c1CCC(C(C)N1CCCCC1)C2=O.Cl (configuration not stated) | 0.6 | 20 | 0 | –
40 | CN(C)CCCN1c2ccccc2Sc2ccc(Cl)cc21 [CHLORPROMAZINE] | – | – | – | ED50 (Mus musculus [1]): 1 mg/kg; ED50 (Rattus norvegicus [2]): 3.2 mg/kg
41 | COc1ccc(Cl)c2c1CCC(C(c1ccccc1)N1CCOCC1)C2=O.Cl (configuration not stated) | 0.6 | 0 | 0 | –
42 | CCN(CC)CC1CCc2c(OC)ccc(Cl)c2C1=O.O=C(O)/C=C\C(=O)O (configuration not stated) | 0.6 | 20 | 0 | –
43 | CN(C)CC1CCc2ccccc2C1=O.Cl (configuration not stated) | 1.2 | 10 | 0 | ED50 (Mus musculus [1]): 32 mg/kg; ED50 (Rattus norvegicus [2]): > 10 mg/kg; Activity (Canis familiaris [4]): 70%
44 | COc1cccc2c1CCC(CN(C)C)C2=O.Cl (configuration not stated) | 1.2 | 0 | 0 | –
45 | COc1ccc(Cl)c2c1CCC(CN1CCCCC1)C2=O.Cl (configuration not stated) | >2.2 | 0 | 0 | ED50 (Mus musculus [1]): 10 mg/kg; ED50 (Rattus norvegicus [2]): 32 mg/kg; Activity (Rattus norvegicus [9]): 2.2 mA; Activity (Canis familiaris [4]): 110%
46 | COc1ccc(OC)c2c1CCC(CN1CCCC1)C2=O.Cl (configuration not stated) | 1.2 | 0 | 0 | –
47 | CCOc1ccc(Cl)c2c1CCC(CN1CCCC1)C2=O.Cl (configuration not stated) | 0.6 | 30 | 60 | –
48 | COc1ccc(C)c2c1CCC(CN1CCOCC1)C2=O.Cl (configuration not stated) | 0.6 | 10 | 0 | –
49 | COc1ccc(Cl)c2c1CC(CN1CCCC1)C2=O.Cl (configuration not stated) | 0.6 | 0 | 0 | –
50 | CCOC1(c2ccccc2)CCN(CC2CCc3c(OC)ccc(Cl)c3C2=O)CC1.Cl (configuration not stated) | 1.2 | 0 | 0 | –
51 | CCNCC1CCc2c(OC)ccc(Cl)c2C1=O.Cl (configuration not stated) | >2.2 | – | – | Activity (Rattus norvegicus [9]): 2.2 mA; Activity (Mus musculus [13]): 40%; Activity (Mus musculus [14]): 0%
52 | COc1ccc(C)c2c1CCC(CN1CCCCC1)C2=O.Cl (configuration not stated) | >2.2 | – | – | Activity (Rattus norvegicus [9]): 2.2 mA; Activity (Mus musculus [13]): 40%; Activity (Mus musculus [14]): 30%
53 | CCOc1ccc(Cl)c2c1CCC(CN(C)C)C2=O.Cl (configuration not stated) | 0.6 | 0 | 0 | –
54 | COc1ccc(Cl)c2c1CC(CN1CCOCC1)C2=O.Cl (configuration not stated) | 0.6 | 0 | 0 | –
55 | CN1CCN(CC/C=C2/c3ccccc3Sc3ccc(S(=O)(=O)N(C)C)cc32)CC1 [THIOTHIXENE] | – | – | – | ED50 (Mus musculus [1]): 0.32 mg/kg; ED50 (Rattus norvegicus [2]): 3.2 mg/kg
